According to ChEMBL document CHEMBL6096643 (Bioorg Med Chem, 2024):
Blank lines part the entries; values can stand above or below the molecule they belong to. Calls of active or inactive are those of the source. The calls are words filed in the database; no cut-off is given here.

Assays:
[1] = Cytotoxicity against human HPDE cells measured after 48 hrs by CellTiter 96 Aqueous One Solution Cell Proliferation Assay; type: toxicity, cell-based
[2] = Disruption of microtubule network in rat A10 cells incubated for 18 hrs by fluorescence microscopic analysis; type: cell-based
Outline: (§1)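 A-10 cells on glass coverslips exposed to a range of compound concentrations for 18 h. Cells fixed, microtubules stained with β-tubulin antibody, nuclei with DAPI, then viewed by fluorescence microscopy. Microtubule loss estimated visually, EC50 taken from dose-response curves, two independent experiments.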

MCF7 = assay: Antiproliferative activity against human MCF7 cells assessed as cell growth inhibition measured after 48 hrs by sulforhodamine B assay; type: functional, cell-based; settings: MCF7, 48 h
Outline: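 MCF-7 cells grown 24 h without drug, then 48 h with varying compound concentrations. Total cell protein measured by sulforhodamine B assay; IC50 for growth inhibition derived.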

[3] = Inhibition of bovine brain tubulin polymerization preincubated for 15 mins followed by GTP addition and measured after 20 mins; set-up: species or system Bos taurus
Tubulin (Homo sapiens) [4] = target: T1, Tubulin (Homo sapiens) (UniProt P68371+Q9H4B7+P0DPH7+P68366+Q13509+Q71U36+P04350+Q3ZCM7+P07437+P68363+Q9BQE3+Q6PEY2+Q13885+Q9BVA1+Q9BUF5); assay: Inhibition of [3H]colchicine binding to tubulin (unknown origin) at 50 uM relative to control; type: protein-complex assay
Outline: (§2)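 Tubulin at 1.0 μM (0.1 mg/mL), [3H]colchicine at 5.0 μM, compounds at 5 or 50 μM. Bound colchicine measured by DEAE-cellulose filter method; triplicate experiments.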

A10 [5] = assay: Disruption of microtubule network in rat A10 cells at 15 uM incubated for 18 hrs by fluorescence microscopic analysis; type: cell-based; outline: as §1
HCT-116 = assay: Cytotoxicity against human HCT-116 cells measured after 48 hrs by CellTiter 96 Aqueous One Solution Cell Proliferation Assay; type: functional, cell-based; settings: HCT-116, 48 h
Tubulin (Homo sapiens) [6] = target: T1, Tubulin (Homo sapiens); assay: Inhibition of [3H]colchicine binding to tubulin (unknown origin) at 5 uM relative to control; type: protein-complex assay; outline: as §2
A10 [7] = assay: Disruption of microtubule network in rat A10 cells at 2.5 uM incubated for 18 hrs by fluorescence microscopic analysis; type: cell-based
Outline: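 Rat A-10 cells grown on glass coverslips, exposed 18 h to a range of compound concentrations (single-concentration image at 2.5 μM), then fixed. Microtubules stained by indirect immunofluorescence with β-tubulin antibody, nuclei with 4,6-diamidino-2-phenylindole. Interphase microtubule loss scored visually by fluorescence microscopy against vehicle control.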

MIA PaCa-2 = assay: Cytotoxicity against human MIA PaCa-2 cells at 1.562 to 100 uM measured after 48 hrs by CellTiter 96 Aqueous One Solution Cell Proliferation Assay; type: functional, cell-based; settings: dose 1.562-100 µM
A10 [8] = assay: Disruption of microtubule network in rat A10 cells at 20 uM incubated for 18 hrs by fluorescence microscopic analysis; type: cell-based; outline: as §1

SMILES: COc1ccc(/C=C\c2cc(OC)c(OC)c(OC)c2)cc1O [COMBRETASTATIN A4]
IC50 at 48 h [1]: > 50 µM
EC50 [2]: < 0.025 µM

SMILES: COc1cc(/C=C\c2cnc(OC)c(B(O)O)c2)cc(OC)c1OC
IC50 (MCF7): 0.39 µM
IC50 at 48 h [1]: > 50 µM
IC50 [3]: 30 µM
inhibition (Tubulin (Homo sapiens) [4]): inactive
EC50 [2]: 9 µM
Activity (A10 [5]): Active
IC50 (HCT-116): < 5 µM
inhibition (Tubulin (Homo sapiens) [6]): inactive

SMILES: COc1cc(/C=C\c2cccc(B(O)O)c2)cc(OC)c1OC
IC50 (MCF7): 0.85 µM
IC50 at 48 h [1]: > 50 µM
IC50 [3]: 27 µM
inhibition (Tubulin (Homo sapiens) [4]): inactive
EC50 [2]: 9 µM
IC50 (HCT-116): < 5 µM
inhibition (Tubulin (Homo sapiens) [6]): inactive

SMILES: COc1ccc(C(=O)c2cc(OC)c(OC)c(OC)c2)cc1O [PHENSTATIN]
IC50 at 48 h [1]: > 50 µM
IC50 [3]: 1 µM
inhibition (Tubulin (Homo sapiens) [4]): inactive
inhibition (Tubulin (Homo sapiens) [6]): 86%

IC50 (MCF7): 0.3 µM
IC50 [3]: 12 µM
inhibition (Tubulin (Homo sapiens) [4]): 59%
EC50 [2]: 5 µM
inhibition (Tubulin (Homo sapiens) [6]): 21%
SMILES: COc1ccc(C(=O)c2cc(OC)c(OC)c(OC)c2)cc1B(O)O
Activity (A10 [7]): Active
IC50 at 48 h [1]: > 50 µM
Activity (MIA PaCa-2): Active; Compound Showed Less Toxicity Than Hct-116 Cells

SMILES: COc1ccc(/C=C\c2cc(OC)c(OC)c(OC)c2)cc1B(O)O
IC50 at 48 h [1]: > 50 µM
IC50 [3]: 1.5 µM
inhibition (Tubulin (Homo sapiens) [4]): 99%
EC50 [2]: 0.058 µM

IC50 (MCF7): > 2.5 µM
IC50 [3]: > 40 µM
inhibition (Tubulin (Homo sapiens) [4]): inactive
EC50 [2]: > 50 µM
inhibition (Tubulin (Homo sapiens) [6]): inactive
SMILES: COc1cc(C(=O)c2cnc(OC)c(B(O)O)c2)cc(OC)c1OC
IC50 at 48 h [1]: > 50 µM

SMILES: COc1cc(/C=C\c2ccccc2B(O)O)cc(OC)c1OC
IC50 (MCF7): > 2.5 µM
IC50 at 48 h [1]: > 50 µM
IC50 [3]: > 40 µM
inhibition (Tubulin (Homo sapiens) [4]): inactive
EC50 [2]: 51 µM
IC50 (HCT-116): < 5 µM
inhibition (Tubulin (Homo sapiens) [6]): inactive
Activity (MIA PaCa-2): Active; Compound Showed Less Toxicity Than Hct-116 Cells

SMILES: COc1cc(/C=C\c2ccc(B(O)O)cc2)cc(OC)c1OC
IC50 (MCF7): 0.48 µM
IC50 at 48 h [1]: > 50 µM
IC50 [3]: 10 µM
inhibition (Tubulin (Homo sapiens) [4]): 77%
EC50 [2]: 4 µM
IC50 (HCT-116): < 5 µM
inhibition (Tubulin (Homo sapiens) [6]): 6.4%
Activity (A10 [8]): Active
